In the library only some 3.7% were active in any assay of this set; here they are far more common.
KCNK9 inh = KCNK9 potassium channel inhibitors, primary screen, HEK293 cells, thallium flux. FluxOR thallium flux fluorescence; active compounds read low. 310,000 compounds, 1.2% hits. B-score at 10 µM;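 active = ratio B-score over 3 SD below the library mean, with starting fluorescence within 5 SD of its mean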;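 note: negative B-score means less thallium flux so channel inhibition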
KCNK3 block = human KCNK3 channel inhibitors, primary screen, CHO cells, FluxOR thallium flux, B-score. B-score at 10 µM. 340,000 compounds, 0.84% hits. Potassium channel subfamily K member 3 (Homo sapiens), O14649. FluxOR fluorescence; active compounds read low;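 active = B-score under library mean minus 4 SD, starting fluorescence ratio at most library mean plus 5 SD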;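 note: more negative B-score means stronger inhibition of thallium flux through KCNK3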
Target sequence (O14649 whole entry, looked up): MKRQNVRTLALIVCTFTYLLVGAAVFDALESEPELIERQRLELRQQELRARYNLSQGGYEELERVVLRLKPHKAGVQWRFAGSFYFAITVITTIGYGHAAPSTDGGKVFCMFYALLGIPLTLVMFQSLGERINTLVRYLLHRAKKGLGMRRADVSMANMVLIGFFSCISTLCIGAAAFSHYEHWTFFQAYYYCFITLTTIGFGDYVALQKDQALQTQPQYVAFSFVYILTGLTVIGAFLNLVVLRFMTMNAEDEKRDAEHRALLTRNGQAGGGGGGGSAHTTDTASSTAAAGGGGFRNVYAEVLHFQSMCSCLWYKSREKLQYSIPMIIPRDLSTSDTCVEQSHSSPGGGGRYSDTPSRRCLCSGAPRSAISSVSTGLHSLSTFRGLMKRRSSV
KCNQ1 block = inhibitors of human KCNQ1 channel, primary screen, cell-based, thallium flux, high-throughput; Potassium voltage-gated channel subfamily KQT member 1 (Homo sapiens), P51787; CHO-K1 KCNQ1, FluxOR thallium flux fluorescence; active compounds read high; B-score at 10 µM; 310,000 compounds, 1.3% hits; AID 2642, 2010;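 active = compounds whose thallium flux B-score, printed positive for inhibition, exceeds three library SD while starting fluorescence stays within three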;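 note: channel opened by potassium depolarization with thallium stimulus after 20 min compound exposure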
Kir21 block = inhibitors of mouse Kir2.1 inward-rectifier potassium channel. Inward rectifier potassium channel 2 (Mus musculus), P35561. HEK293-Kir2.1, FluxOR thallium flux fluorescence; active compounds read low. B-score at 10 µM. 310,000 compounds, 0.85% hits. AID 1672, 2009;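 active = fluorescence ratio B-score at or below minus 3 SD of library scores, with starting-brightness B-score within 2 SD, cut at about -4.2 in these data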;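 note: channel flux triggered by added potassium and thallium sulfate stimulus; B-score of peak minus minimum fluorescence over baseline after thallium stimulus; more negative B-score means stronger Kir2.1 block with less thallium influx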
KCNQ1 pot = potentiators or activators of KCNQ1 channel, primary screen, cell-based, thallium flux, high-throughput; CHO-K1 KCNQ1, thallium flux FluxOR fluorescence; active compounds read high; B-score at 10 µM; AID 2648, 2010; Potassium voltage-gated channel subfamily KQT member 1 (Homo sapiens), P51787; 310,000 compounds, 0.35% hits;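 active = fluorescence ratio B-score, a plate-corrected score, at least three library SD, with initial intensity B-score within 5 SD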
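Assay system: CHO-K1 cells stably expressing KCNQ1; Medium: assay buffer with matched DMSO; Also added: K+/Tl+ depolarizing stimulus; Dosing: single dose; Timing: dye 90 min, compound 20 min, room temperature; Measured by: kinetic FluxOR thallium fluorescence, 10-s 1-Hz baseline, 110-s post-stimulus read; Read-out: peak-minus-minimum fluorescence over initial fluorescence, negative-control normalized, B-scored.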
hERG rescue = hERG rescue from dofetilide block, primary screen, cell-based, CHO-hERG, FluxOR thallium flux, dofetilide IC70 | Voltage-gated inwardly rectifying potassium channel KCNH2 (Homo sapiens), Q12809 | dofetilide IC70 present | activation (rescue from dofetilide block), less the hit threshold, % at 10 µM | 310,000 compounds, 0.51% hits;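 active = activation above the mean of controls blocked by dofetilide plus 5 SD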;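 note: thallium influx through hERG after potassium depolarization seen as dye fluorescence rise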
* = called active by the depositor.

For Cc1ccc2nc(-c3ccncc3)cc(-c3ccccc3)c2c1 the results were KCNK9 inh inactive, KCNK3 block inactive, KCNQ1 block inactive, Kir21 block 0.43, KCNQ1 pot inactive and hERG rescue -10.7.
O=C(OCCc1cc2ccccc2c(=O)o1)c1cccc(Br)c1 was read as KCNK3 block -8.85*.
For Cc1ccc(C(=O)Cn2c(N3CCOCC3)nc3c2c(=O)n(C)c(=O)n3C)cc1 the results were KCNK9 inh inactive, KCNK3 block inactive, KCNQ1 block inactive, Kir21 block 1.74, KCNQ1 pot inactive and hERG rescue 5.0*.
For COc1ccccc1N1C(=O)CC(N2CCN(c3ccc(Cl)cc3)CC2)C1=O (configuration not stated) the results were KCNK9 inh inactive, KCNK3 block inactive, KCNQ1 block inactive, Kir21 block -0.09, KCNQ1 pot inactive and hERG rescue -5.2.
N=c1c2c(-c3ccccc3)c(-c3ccccc3)n(Cc3ccccc3)c2ncn1CCCn1ccnc1 was read as KCNK9 inh inactive, KCNK3 block inactive, KCNQ1 block inactive, Kir21 block -8.66*, KCNQ1 pot inactive and hERG rescue -20.0.
For Cc1cc([N+](=O)[O-])nn1Cc1noc(C(=O)NCCc2ccccn2)n1 the results were KCNK9 inh inactive, KCNK3 block inactive, KCNQ1 block inactive, Kir21 block -0.05, KCNQ1 pot inactive and hERG rescue -5.1.
Screening O=C(/C=C/c1ccccc1)n1cnnc1SC/C=C/c1ccccc1 returned KCNK9 inh inactive, KCNK3 block inactive, KCNQ1 block inactive, Kir21 block -6.9*, KCNQ1 pot inactive and hERG rescue -4.9.
CCCOC(=O)c1ccc(OC(=O)c2ccco2)cc1 was read as KCNK9 inh inactive, KCNK3 block inactive, KCNQ1 block inactive, Kir21 block -4.38*, KCNQ1 pot inactive and hERG rescue -8.7.
O=C(O)c1ccc(N/N=C/C=C/c2ccc([N+](=O)[O-])o2)cc1 was read as KCNK9 inh inactive, KCNK3 block inactive, KCNQ1 block inactive, Kir21 block -1.38, KCNQ1 pot inactive and hERG rescue -4.5.
Screening CCN(CC)CCNC(=O)c1ccc(NC(=O)c2c(C)nn(-c3ccc(F)cc3)c2Cl)cc1 returned KCNK9 inh inactive, KCNK3 block inactive, KCNQ1 block inactive, Kir21 block 0.17, KCNQ1 pot inactive and hERG rescue -8.2.
Cc1cccc(NC(=S)NC(=O)c2ccco2)c1C was read as KCNK9 inh inactive, KCNK3 block inactive, KCNQ1 block inactive, Kir21 block 0.18, KCNQ1 pot 33* and hERG rescue 22.1*.
For COc1ccccc1NC(=O)c1cccc(NC(=O)c2ccco2)c1 the results were KCNK3 block -9.37*.
For CCOc1ccc(N2C(=O)C(C)CNC2=S)cc1 (configuration not stated) the results were KCNK3 block inactive.
Nc1ccc(C(=O)Nc2cccc(N)c2)cc1 was read as KCNK9 inh inactive, KCNK3 block inactive, KCNQ1 block inactive, Kir21 block 1.21, KCNQ1 pot inactive and hERG rescue -4.3.

Screening results as filed in PubChem.
